Assay results as given in ChEMBL document CHEMBL1152442, “Discovery of a new template for anticancer agents: 2'-deoxy-2'-fluoro-4'-selenoarabinofuranosyl-cytosine (2'-F-4'-seleno-ara-C)” (J Med Chem, 2009).

Experiments:
Assay type in all cases: functional, cell-based
HCT-116 = experiment: Cytotoxicity against human HCT116 cells by sulforhodamine B method
Method in brief: (§1)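 Human tumour lines tested: colon HCT116, lung A549, stomach SNU638, breast T47D, prostate PC-3 and leukaemia K562. Growth was read out by sulforhodamine B protein staining.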

A549 = experiment: Cytotoxicity against human A549 cells by sulforhodamine B method; method in brief: as §1
SNU-638 = experiment: Cytotoxicity against human SNU638 cells by sulforhodamine B method; method in brief: as §1
T47D = experiment: Cytotoxicity against human T47D cells by sulforhodamine B method; method in brief: as §1
PC-3 = experiment: Cytotoxicity against human PC3 cells by sulforhodamine B method; method in brief: as §1
K562 = experiment: Cytotoxicity against human K562 cells by sulforhodamine B method; method in brief: as §1

SMILES | IC50 (HCT-116) | IC50 (A549) | IC50 (SNU-638) | IC50 (T47D) | IC50 (PC-3) | IC50 (K562)
O=c1ccn([C@@H]2[Se][C@H](CO)[C@@H](O)[C@@H]2O)c(=O)[nH]1 | > 100000 nM | > 100000 nM | > 100000 nM | > 100000 nM | > 100000 nM | > 100000 nM
Nc1ccn([C@@H]2[Se][C@H](CO)[C@@H](O)[C@@H]2O)c(=O)n1 | 7130 nM | 8830 nM | 4720 nM | – | – | 86600 nM
O=c1ccn([C@@H]2[Se][C@H](CO)[C@@H](O)[C@@H]2F)c(=O)[nH]1 | > 100000 nM | > 100000 nM | > 100000 nM | > 100000 nM | > 100000 nM | > 100000 nM
Nc1ccn([C@@H]2[Se][C@H](CO)[C@@H](O)[C@@H]2F)c(=O)n1 | 1100 nM | 470 nM | 140 nM | 790 nM | 580 nM | 630 nM
Nc1ccn([C@@H]2O[C@H](CO)[C@@H](O)[C@@H]2O)c(=O)n1 [CYTARABINE] | 5300 nM | 1900 nM | 150 nM | 2700 nM | 55900 nM | 50 nM
Nc1ccn([C@@H]2O[C@H](CO)[C@@H](O)C2(F)F)c(=O)n1 [GEMCITABINE] | 5 nM | 90 nM | – | – | 40 nM | –
